# Shown are actives, neighbours in structure and some others; about 1.8% of the full set was active somewhere.
# NPY-Y2 PAM-ag – NPY-Y2 potentiators or agonists, primary screen, cell-based; Neuropeptide Y receptor type 2 (Homo sapiens), P49146; cells expressing NPY-Y2, potentiator/agonist read-out; activation, % at 3.6 µM; actives 0.45% (n = 220,000); AID 1359, 2008; in the data active = activation above about 27%;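 note: cells stimulated with NPY near EC25 plus isoproterenol at EC100; 0% = vehicle plus submaximal agonist and 100% = vehicle plus saturating agonist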
# NPY-Y1 PAM-ag – NPY-Y1 receptor potentiators or agonists, primary screen, cell-based; Neuropeptide Y receptor type 1 (Homo sapiens), P25929; activation, % at 3.6 µM; actives 0.37% (n = 220,000); NPY-Y1 expressing cells, potentiator/agonist activation; in the data active = activation above about 33%, passing the limit was not always enough;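 note: cells stimulated with NPY at EC10 then isoproterenol at EC100; 0% = low agonist plus stimulus and 100% = saturating agonist plus stimulus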
# Target sequence (P25929 whole entry, looked up): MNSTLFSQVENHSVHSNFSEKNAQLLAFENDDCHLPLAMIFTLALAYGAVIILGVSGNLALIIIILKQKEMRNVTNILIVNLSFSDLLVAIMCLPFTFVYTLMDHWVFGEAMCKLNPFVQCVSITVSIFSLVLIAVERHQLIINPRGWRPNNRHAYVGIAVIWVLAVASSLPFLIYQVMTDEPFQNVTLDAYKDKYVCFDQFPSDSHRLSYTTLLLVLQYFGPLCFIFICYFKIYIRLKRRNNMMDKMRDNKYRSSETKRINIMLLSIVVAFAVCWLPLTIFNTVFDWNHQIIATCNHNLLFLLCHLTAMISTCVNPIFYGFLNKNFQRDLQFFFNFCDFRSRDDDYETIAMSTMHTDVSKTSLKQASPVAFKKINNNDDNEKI
# NPY-Y2 antag – NPY-Y2 receptor antagonists, primary screen, cell-based | actives 0.99% (n = 140,000) | AID 793, 2007 | NPY-Y2 expressing cells, antagonist mode | inhibition, % at 2.7 µM; in the data active = inhibition above about 17%;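 note: 0% = vehicle with agonist challenge and 100% = reference antagonist with challenge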
# NPY Y1 blocker – NPY-Y1 receptor antagonists, primary screen, cell-based | AID 1040, 2008 | HEK293-CNG Y1 cells, membrane potential fluorescence; NPY at EC95, then isoproterenol | Neuropeptide Y receptor type 1 (Homo sapiens), P25929 | inhibition, % at 3.6 µM | actives 1% (n = 200,000);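 active = inhibition above the campaign mean inhibition of all tested compounds plus 3 SD, cut at about 20% in these data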;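 note: 0% = DMSO wells given NPY plus isoproterenol and 100% = isoproterenol alone without NPY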
#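 Material: HEK293 Y1/CNG channel cell line; also added: NPY (25 nM), isoproterenol (1 µM), Ro 20-1724 (25 µM); doses: one concentration, 3.6 µM, in 0.4% DMSO; schedule: compound incubation 1 h at room temperature, readout 45 min post-stimulation; technique: membrane potential fluorescence; measure: fluorescence ratio normalized to % inhibition between controls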
# NPY-Y1 pot conf – NPY-Y1 potentiators or agonists, confirmation, cell-based; shares compounds with NPY-Y1 PAM-ag; cell-based NPY-Y1 potentiator/agonist assay; activation, % at 3.6 µM; actives 20% (n = 280); in the data active = activation above about 45%;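 note: cells challenged with NPY at its EC10 plus isoproterenol stimulus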
# NPY-Y2 counter – NPY-Y2 potentiators or agonists, counter-screen for NPY-Y1 potentiator project, cell-based, fluorescence; actives 20% (n = 280); shares compounds with NPY-Y1 PAM-ag; activation, % at 3.6 µM; HEK293-CNG cells, membrane-potential fluorescence (FLIPR), 1536-well; in the data active = activation above about 33%
# NPY-Y1 ag – NPY-Y1 direct agonists without NPY, confirmation, counter-screen for NPY-Y1 potentiator project, cell-based, fluorescence; HEK293 Y1-CNGC, membrane potential fluorescence, agonist mode; actives 50% (n = 280); activation, % at 3.6 µM; shares compounds with NPY-Y1 PAM-ag;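 active = percent activation above the mean of DMSO-only control wells plus 3 SD of those wells, cut at about 18% in these data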;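 note: cells challenged with isoproterenol plus Ro 20-1724 with no NPY in test wells; Y1 agonism lowers isoproterenol-driven cAMP and reduces probe fluorescence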
# NPY-Y2 ag – NPY-Y2 direct agonists without NPY, counter-screen for NPY-Y1 potentiator project, cell-based, fluorescence; activation, % at 3.6 µM; HEK293 Y2-CNGC, membrane potential fluorescence, agonist mode; shares compounds with NPY-Y1 PAM-ag; actives 67% (n = 280);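 active = activation above the solvent-only control wells' mean plus 3 SD, cut at about 11% in these data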;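 note: 0% = DMSO with isoproterenol and 100% = 40 nM NPY maximal response; agonism lowers cAMP so well fluorescence drops in active wells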
# CNGC counter – CNGC cAMP sensor activity inhibitors, counter-screen for NPY-Y1 potentiator/agonist project, cell-based, HEK293-CNG parental, membrane potential fluorescence, Y1 set | isoproterenol cAMP | shares compounds with NPY-Y1 PAM-ag | actives 42% (n = 280) | inhibition, % at 3.6 µM;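 active = inhibition above the mean of stimulated solvent-only control wells plus 3 SD, cut at about 22% in these data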;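 note: 0% = isoproterenol-stimulated DMSO wells and 100% = unstimulated DMSO wells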
# * = called active by the depositor; / = not tested or not shown.
SMILES,NPY-Y2 PAM-ag,NPY-Y1 PAM-ag,NPY-Y2 antag,NPY Y1 blocker,NPY-Y1 pot conf,NPY-Y2 counter,NPY-Y1 ag,NPY-Y2 ag,CNGC counter
CC1N(C)c2cc(NC(=O)c3ccco3)c(P(=O)(Nc3ccc([N+](=O)[O-])cc3)N3CCOCC3)cc2C1(C)C (stereo unspecified),22,37*,/,-9,37,25,17,29*,24*
COc1cc2c3c(c1)c(N=NC(N)=S)c(O)n3C(C)(C)C=C2C,24,55*,/,/,74*,61*,47*,60*,54*
CCOC(=O)c1cc(-c2ccc(C#N)cc2)nc2c1c(C)nn2CCC#N,4,-21,3,2,/,/,/,/,/
COc1ccc(C2C(C(=O)Nc3cc(OC)c(OC)c(OC)c3)c3ccccc3C(=O)N2C)cc1OC (stereo unspecified),-3,5,/,3,/,/,/,/,/
CCn1nc(C(=O)Nc2ccccc2C)c(Cl)c1Cl,-39,-31,6,8,/,/,/,/,/
Cc1onc(-c2c(Cl)cccc2Cl)c1C(=O)n1nnc2ccccc21,-13,45*,2,6,5,-3,-4,-5,3
CCC(C)C1C(C#N)=C(N)Oc2n[nH]c(-c3ccccc3)c21 (stereo unspecified),24,40*,3,-3,27,17,27*,23*,17
NS(=O)(=O)c1ccc(CCNc2ncnc3c2c(-c2ccccc2)cn3-c2ccc(F)cc2)cc1,-7,105*,-1,-6,6,-2,-5,3,5
O=C1C2CC=C(Cl)CC2C(=O)N1CC1OCCc2ccccc21 (stereo unspecified),-31,-70,11,16,/,/,/,/,/
NS(=O)(=O)c1cc(C(=O)NCCc2ccccn2)ccc1Cl,-2,96*,/,/,6,-1,-5,-4,3
CCc1nc(NCC2CCCO2)c(C#N)c2c1COC(C)(C)C2 (stereo unspecified),-3,-33,2,5,/,/,/,/,/
Cc1ccc(C)c(Nc2c([N+](=O)[O-])c(=O)oc3ccccc23)c1,13,24,/,/,/,/,/,/,/
C=CC(=O)N1c2ccccc2Sc2ccc(NC(=O)OCC)cc21,20,42*,3,-3,24,17,20*,13*,15
CCC[N+](CC#Cc1ccccc1)(CCC)CC(=O)OC,6,12,4,1,/,/,/,/,/
CN1CCc2c(n(CC(O)CN(CCO)CCO)c3ccccc23)C1=O (stereo unspecified),-4,-12,/,2,/,/,/,/,/
CCn1cc(C(=O)N2CCc3ccccc32)c(=O)c2cc(S(=O)(=O)N(C)C3CCCCC3)ccc21,10,51*,2,-9,-1,9,3,4,1
O=C(CNC(=O)c1ccncc1)N/N=C/c1ccc(O)cc1O,5,13,/,/,/,/,/,/,/
CC(=O)Nc1ccc(S(=O)(=O)NCCC(=O)NCCc2ccc(F)cc2)cc1,15,62*,-1,6,10,1,-5,10,0
Fc1ccc(Cn2c(-c3cscn3)nc3ccccc32)c(Cl)c1,4,-16,5,13,/,/,/,/,/
CN(Cc1nccn1C)C(=O)c1cc(COc2ccc3ncccc3c2)on1,6,20,/,-1,/,/,/,/,/
Cc1cc(C)nc(-n2nc(C)cc2NC(=O)c2ccc(S(=O)(=O)N3CCOCC3)cc2)n1,10,12,/,/,/,/,/,/,/
O=[N+]([O-])c1cc(S(=O)(=O)N2CCCCCC2)ccc1Cl,31,41*,/,-2,16,22,16,22*,56*

# Compound activity from PubChem.
